This is a sample that favours compounds with a hit; in the whole collection about 12% have one here.
CHOP inh = inhibitors of CHOP induction in ER stress response; AID 2732; inhibition, % at 10 µM; 220,000 tested, 3.8% active; CHO-K1 CHOP-promoter luciferase, tunicamycin-induced, 15-18 h;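 active = compounds that reduced the stress-induced luciferase reporter signal by more than about 70% of percent inhibition, limit read from the data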;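 note: 0% = tunicamycin plus vehicle and 100% = wells without tunicamycin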
L major viab = reduces viability of Leishmania major promastigotes; resazurin fluorescence viability; inhibition, % at 10 µM; 200,000 tested, 9% active; AID 1063; in the data active = inhibition above about 50%;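 note: promastigotes grown with compound for 44 hours at 28 °C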
MT stabilize HCS = microtubule stabilization, imaging screen. 200,000 tested, 0.83% active. HeLa tubulin immunostaining HCS, 24 h; share of cells brighter than vehicle mean+2SD. % tubulin-high responders, % at 10 µM;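 active = plate Z-score above 3 for both tubulin-high and condensed-nucleus cell shares, with cell loss under 80%, at 10 µM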;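 note: anti alpha tubulin signal scored within the nucleus-defined area of each cell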
Autophagy HCS = alters autophagy in cells; MEF GFP-LC3 puncta imaging; test concentration mostly 10 µM; calls only at 10 µM (by protocol); 190,000 tested, 0.98% active;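 active = percentage of spot-positive cells more than 3 SD above its plate mean, without a fluorescence outlier flag or 80% toxicity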;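 note: spot-positive cell cutoff set from DMSO-treated cells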
bCat nuc transl = modulators of beta-catenin nuclear translocation; HeLa beta-catenin nuclear translocation, immunofluorescence imaging; nuclear translocation activity, % at 5 µM; 190,000 tested, 0.3% active; AID 1665;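 active = nuclear translocation activity above 50% at 5 µM, with a well cell count of 50 or more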;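 note: per-cell ratio of nuclear to cytoplasmic median beta-catenin stain intensity; plate controls were DMSO negative control for no effect and GSK-3 inhibitor IX positive control for full effect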
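Technique: fluorescence imaging of beta-catenin antibody stain plus DAPI / Material: human HeLa cell line / Incubation: compound treatment 24 h, 37°C, 5% CO2 / Read-out basis: % activation of per-cell nuclear versus cytoplasmic median beta-catenin signal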
Dynein transport = dynein cargo transport inhibition; 3617.4 mouse cells, GR-EGFP nuclear translocation imaging; test concentration mostly 20 µM; stimulated with dexamethasone, 1 µM; stronger effect = lower value; z-score, hits read low; 220,000 tested, 0.47% active; AID 1381;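 active = plate z-score of nuclear minus cytoplasmic receptor signal below a set negative limit, without overly bright fluorescence or cell loss, cut at about -3.5 in these data, passing the limit was not always enough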;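 note: z-score of nuclear minus cytoplasmic ring GR-EGFP intensity difference per well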
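Buffer or medium: tet-free, stripped-serum medium; reagent: dexamethasone at 1.0 µM final, 30 min; incubation: 48 h induction, 1 h compound, 30 min dex at 37 °C; measured by: formaldehyde fixation, Hoechst nuclear stain, 10x automated fluorescence imaging; read-out: nuclear-to-cytoplasmic GR-EGFP distribution per well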
* hit, by the source's call.

Screening COc1ccc(CNC(=O)C(=O)NCCCn2ccnc2)cc1 returned CHOP inh 9.1, L major viab -2.4, MT stabilize HCS 1.0, Autophagy HCS inactive, bCat nuc transl 0.0 and Dynein transport -0.859.
For O=C(c1ccc(Br)o1)N1CCN(Cc2ccc3c(c2)OCO3)CC1 the results were CHOP inh 5.3, L major viab 8.9, MT stabilize HCS 4.3, Autophagy HCS inactive, bCat nuc transl -3.0 and Dynein transport -0.224.
For C=CCn1c(N)c(C(=O)Nc2cccc(C)c2)c2nc3ccccc3nc21 the results were CHOP inh -23.3, L major viab 11.2, MT stabilize HCS 8.7, Autophagy HCS inactive, bCat nuc transl 15.0 and Dynein transport -0.606.
Screening c1cnc(N2CCN(c3cnccn3)CC2)nc1 returned CHOP inh -4.5, L major viab 2.9, MT stabilize HCS 0.9, Autophagy HCS inactive, bCat nuc transl 0.0 and Dynein transport 0.0489.
For CCCN(CC(=O)Nc1ccc(F)c(F)c1F)CC(=O)Nc1c(Cl)cccc1Cl the results were CHOP inh 7.5, L major viab 9.1, MT stabilize HCS 1.8, Autophagy HCS inactive, bCat nuc transl -0.1 and Dynein transport 0.144.
For O=C(CSc1nc2nc3c(cc2c(=O)n1-c1ccccc1)CCCC3)Nc1cccc2ccccc12 the results were CHOP inh 28.5, L major viab 29.1, MT stabilize HCS 2.0, Autophagy HCS inactive, bCat nuc transl 0.0 and Dynein transport -0.549.
Screening O=C(COc1ncnc2c(Cl)cc(Cl)cc12)Nc1cc([N+](=O)[O-])ccc1Cl returned CHOP inh 60.2, L major viab 52.0*, MT stabilize HCS 1.8, Autophagy HCS inactive and Dynein transport -0.014.
O=C(Nc1ccc2c(c1)OCO2)N1CCN(c2ccc(F)cc2)CC1 was read as CHOP inh 78.4*, L major viab -2.0, MT stabilize HCS 4.0, Autophagy HCS inactive, bCat nuc transl -0.4 and Dynein transport -0.111.
CCOC(=O)N1CCC(NC(=O)C2CCN(C(=O)c3cc4sccc4n3CC)CC2)CC1 was read as CHOP inh 13.3, bCat nuc transl -1.1 and Dynein transport -0.468.
Cn1c(N=Nc2ccc(N3CCOCC3)cc2)[n+](C)c2ccccc21 was read as CHOP inh 10.8, L major viab 100.4*, MT stabilize HCS 4.5, Autophagy HCS inactive, bCat nuc transl 0.5 and Dynein transport -0.0968.
For Cc1cc(NC2CCCCC2)nc(NCc2ccccc2)n1 the results were CHOP inh 55.7, L major viab 97.1*, MT stabilize HCS 2.8, Autophagy HCS inactive, bCat nuc transl 1.3 and Dynein transport -1.06.
Screening O=c1c2ccccc2cnn1-c1nc2ccccc2[nH]1 returned CHOP inh 92.8*, L major viab -3.9, MT stabilize HCS 2.0, Autophagy HCS inactive, bCat nuc transl -1.7 and Dynein transport -0.304.
`Cc1ccc(NC(=O)c2cc(N(C)C)ccc2[P+](=O)O)cc1` gave CHOP inh 90.8*, L major viab -0.2, MT stabilize HCS 5.8, Autophagy HCS inactive, bCat nuc transl -3.7 and Dynein transport 1.36.
CCCC(=O)NC(c1ccc(OC)c(OC)c1)c1cc(Cl)c2cccnc2c1O (stereo unspecified) was read as CHOP inh 32.3, L major viab 98.6*, MT stabilize HCS 2.3, Autophagy HCS inactive, bCat nuc transl 0.2 and Dynein transport -0.981.
Cc1ccc(OCC(=O)c2cc(C)n(C)c2C)c([N+](=O)[O-])n1 was read as CHOP inh 39.8, L major viab 52.9*, MT stabilize HCS 3.6, Autophagy HCS inactive, bCat nuc transl -1.2 and Dynein transport 0.0268.
For Cc1nc(NCc2ccc3c(c2)OCO3)c2oc3ccccc3c2n1 the results were CHOP inh -10.4, L major viab 6.9, MT stabilize HCS 3.7, Autophagy HCS inactive, bCat nuc transl -0.6 and Dynein transport -1.3.
For O=[N+]([O-])c1cc(/C=N/N/C(=N/c2ccccn2)c2ccccn2)ccc1O the results were CHOP inh 61.0, L major viab 51.6*, MT stabilize HCS 1.7, Autophagy HCS inactive, bCat nuc transl -2.2 and Dynein transport 0.0113.

From PubChem BioAssay
